This is an account of results in ChEMBL document CHEMBL3286302, “Design, synthesis and biological evaluation of small molecular polyphenols as entry inhibitors against H(5)N(1)” (Bioorg Med Chem Lett, 2014).

What is called IC50 is the concentration at which inhibition is half-maximal. As a reminder, the CC50 is the concentration giving 50% cytotoxicity. A high value points to better tolerance by the cells. By inhibition is commonly meant how much of the control response was suppressed.

Data set [1] can be described thus: Selectivity index, ratio of CC50 for MDCK cells to IC50 for Influenza A virus (A/Vietnam/1194/2004(H5N1)). Format: functional.
A short description of data set [2]: Antiviral activity against Influenza A virus (A/Vietnam/1194/2004(H5N1)) infected in MDCK cells assessed as inhibition of viral replication after 2 to 3 days by crystal violet staining-based plaque reduction assay. Format: functional, cell-based. On the technique in general: Plaques are areas of infected cells; plaque reduction assays count them against a control.

Data set [3] is described as follows: Cytotoxicity against MDCK cells after 72 hrs by MTT assay. The class given is cell-based, Canis lupus familiaris. As to conditions: dog. Put shortly:
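Uninfected MDCK cells were assayed by MTT. CC50 is the concentration causing 50% cell death. Values are the average of three separate experiments.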
A general note: Tetrazolium dyes change colour on reduction, which living cells bring about.

For data set [4], the target named is Neuraminidase (Influenza A virus) (UniProt B4URF0). Description: Inhibition of Influenza A virus H5N1 neuraminidase up to 20 ug/ml by fluorescence spectrophotometric analysis.
The nature of data set [5]: cells. The class given is functional, Influenza A virus (A/Vietnam/1194/2004(H5N1)). As to conditions: Influenza A virus, MDCK, 2 h.
Data set [6] in a line: cells. The class given is functional, Influenza A virus (A/Vietnam/1194/2004(H5N1)). As to conditions: Influenza A virus, MDCK, 2 h. The source holds these as a separate data set.
A further data set has as its system Influenza A virus. Description: Inhibition of Influenza A virus H5N1 hemagglutinin adsorption to chicken RBC at 100 ug/ml by two-fold dilution method. Put shortly:
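Hemagglutination inhibition assay using H5 standard antigen and antiserum. Compounds were tested in serial 2-fold dilutions from 100 to 0.098 µg/ml.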

The source made the active and inactive calls. No cut-off for these calls is given here.

Neuraminidase (Influenza A virus), sequence (B4URF0 as listed by the source): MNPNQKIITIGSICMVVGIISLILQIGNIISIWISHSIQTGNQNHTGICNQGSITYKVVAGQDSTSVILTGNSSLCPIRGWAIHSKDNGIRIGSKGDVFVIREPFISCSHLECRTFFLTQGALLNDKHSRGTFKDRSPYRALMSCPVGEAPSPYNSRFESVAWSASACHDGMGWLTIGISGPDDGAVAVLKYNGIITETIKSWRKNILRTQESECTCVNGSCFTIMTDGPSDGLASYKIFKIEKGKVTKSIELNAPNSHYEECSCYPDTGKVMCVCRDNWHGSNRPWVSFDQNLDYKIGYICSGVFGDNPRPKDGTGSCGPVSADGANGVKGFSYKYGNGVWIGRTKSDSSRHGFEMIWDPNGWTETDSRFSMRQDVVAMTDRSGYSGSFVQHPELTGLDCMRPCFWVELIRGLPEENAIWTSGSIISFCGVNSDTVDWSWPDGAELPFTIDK

Regarding `CCOC(=O)CCc1ccc(O)c(O)c1`, the “Ratio CC50/IC50” value in data set [1] is reported as more than 10.08. Besides, in data set [2], the half-inhibitory concentration (IC50) turned out to be 21.5 µM. Besides, the CC50 at 72 h in data set [3] is more than 216 µM.

In the case of `CC(C)OC(=O)Cc1ccc(O)c(O)c1`, the “Ratio CC50/IC50” value in data set [1] is given as more than 9.77. Moreover, the IC50 in data set [2] turned out to be 15.2 µM. The same compound displayed a CC50 at 72 h in data set [3] of more than 149 µM.

As to `COC(=O)[C@H](CC(C)C)NC(=O)c1ccc(O)c(O)c1`, the inhibition result (in data set [4]; in the data set on Influenza A virus) was “inactive” throughout. Besides, the results for the inhibition at 30 µM in the data set “cells [5]” and in “cells [6]” were 20% and more than 50%, respectively. Also, the “Ratio CC50/IC50” value in data set [1] is recorded as more than 5.33. The IC50 in data set [2] was found to be 22.2 µM. Besides, the CC50 at 72 h in data set [3] is more than 119 µM.

As to `CC(C)OC(=O)c1ccc(O)c(O)c1`, the inhibition result (in data set [4]; in the data set on Influenza A virus) was “inactive” in each case. In addition, the values for the inhibition at 30 µM in the data set “cells [5]” and in the data set “cells [6]” were 20% and more than 50%, respectively. For the same compound, the “Ratio CC50/IC50” value in data set [1] is listed as more than 10.65. Moreover, the IC50 in data set [2] came out at 14.9 µM. Moreover, the 50% cytotoxic concentration (CC50) at 72 h in data set [3] was more than 159 µM.

Regarding `COC(=O)CCc1ccc(O)c(O)c1`, in data set [1], the “Ratio CC50/IC50” value is reported as more than 10.01. Further, the IC50 in data set [2] amounted to 23.8 µM. Moreover, the CC50 at 72 h in data set [3] is more than 238 µM.

Turning to `COC(=O)c1ccc(OC)c(OC)c1` [VERATRIC ACID METHYL ESTER], the cytotoxic concentration (CC50) at 72 h in data set [3] was more than 170 µM.

Turning to `COC(=O)[C@H](CC(C)C)NC(=O)Cc1ccc(O)c(O)c1`, the “Ratio CC50/IC50” value in data set [1] is more than 4.38. Besides, in data set [2], the IC50 was found to be 41.8 µM. The same compound yielded a CC50 at 72 h in data set [3] of more than 183 µM.

For the compound `COC(=O)[C@H](Cc1ccccc1)NC(=O)c1ccc(O)c(O)c1`, in data set [3], the CC50 at 72 h was more than 106 µM.

On to `CCOC(=O)c1ccc(O)c(O)c1`, for which the “Ratio CC50/IC50” value in data set [1] was more than 10.55. Besides, in data set [2], the IC50 was found to be 16.1 µM. The CC50 at 72 h in data set [3] was more than 170 µM.

For `COC(=O)c1ccc(O)c(O)c1` [METHYL PROTOCATECHUATE], the “Ratio CC50/IC50” value in data set [1] was more than 10.02. In addition, the IC50 in data set [2] is 18.3 µM. The compound also registered a CC50 at 72 h in data set [3] of more than 183 µM.

Consider `OCc1ccc(O)c(O)c1`, for which the inhibition result (in data set [4]; in the data set with Influenza A virus) was “inactive” each time. Also, the inhibition at 30 µM in the data set “cells [5]” was 20%; in “cells [6]”, 100%. Moreover, the “Ratio CC50/IC50” value in data set [1] is more than 80.15. The IC50 in data set [2] stood at 1.78 µM. In data set [3], this compound registered a CC50 at 72 h of more than 143 µM.

Consider `COC(=O)CCc1ccc(OC)c(OC)c1`, for which the CC50 at 72 h in data set [3] was more than 149 µM.

On to `CC(C)OC(=O)CCc1ccc(O)c(O)c1`, for which the “Ratio CC50/IC50” value in data set [1] was more than 10.16. Further, the IC50 in data set [2] was 19.5 µM. Besides, in data set [3], the cytotoxic concentration (CC50) at 72 h was more than 198 µM.

Turning to `COC(=O)Cc1ccc(O)c(O)c1`, the “Ratio CC50/IC50” value in data set [1] was more than 8.7. The IC50 in data set [2] worked out at 19.5 µM. For the same compound, the CC50 at 72 h in data set [3] was more than 170 µM.

Compound `COC(=O)Cc1ccc(OC)c(OC)c1` came in with a CC50 at 72 h in data set [3] of more than 159 µM.

As to `CC(=O)N[C@H]1[C@H]([C@H](O)[C@H](O)CO)OC(C(=O)O)=C[C@@H]1NC(=N)N` [ZANAMIVIR], the “Ratio CC50/IC50” value in data set [1] is listed as more than 113.64. Moreover, the IC50 in data set [2] was 0.88 µM. For the same compound, the CC50 at 72 h in data set [3] was more than 100 µM.

`COC(=O)[C@H](Cc1ccccc1)NC(=O)Cc1ccc(O)c(O)c1`: the CC50 at 72 h in data set [3] was more than 170 µM.

Consider `NC12CC3CC(CC(C3)C1)C2` [AMANTADINE], for which, in data set [1], the “Ratio CC50/IC50” value is on record as 20.27. In addition, the IC50 in data set [2] amounted to 10.8 µM. This compound registered a CC50 at 72 h in data set [3] of 219 µM.

For the compound `CCOC(=O)Cc1ccc(O)c(O)c1`, the “Ratio CC50/IC50” value in data set [1] was more than 9.41. Further, the IC50 in data set [2] amounted to 16.9 µM. Also, the CC50 at 72 h in data set [3] was more than 159 µM.
